From PubChem BioAssay
Most compounds without a hit are left out; they make up all but 2.1% or so of the library.
KLF5 inhibitor: kruppel-like factor 5 inhibition; actives 0.23% (n = 290,000); DLD-1 KLF5 promoter-luciferase reporter, luminescence; inhibition, % at 5 µM;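 active = inhibition above a per-plate limit of that plate's mean compound inhibition plus 3 SD, cut at about 60% in these data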;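 note: higher means less KLF5 promoter-driven luciferase light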
BaF3 parental: parental Ba/F3 viability inhibition as JAK2V617F counter-screen. actives 1.1% (n = 220,000). AID 1486. CellTiter-Glo ATP luminescence. inhibition, % at 5.6 µM;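 active = inhibition above a per-campaign cutoff, the mean inhibition of all tested compounds plus 3 SD, cut at about 27% in these data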
IEC-6 cytotox: kills IEC-6 intestinal cells in KLF5 counter-screen | inhibition, % at 5 µM | AID 1825 | IEC-6 cytotoxicity, luminescence viability | actives 0.78% (n = 290,000); in the data active = inhibition above about 22%
Ba/F3 V617F tox: reduce viability of Ba/F3 cells dependent on JAK2V617F; Ba/F3 EpoR-JAK2V617F viability, ATP luminescence; inhibition, % at 5.6 µM; actives 1.1% (n = 220,000); AID 1446;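 active = inhibition above the campaign mean plus 3 SD over all tested compounds, cut at about 24% in these data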;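 note: cytokine-independent growth of Ba/F3 cells driven by EpoR plus mutant JAK2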
MT stabilize HCS: microtubule stabilizers in HeLa cells | HeLa tubulin immunostaining HCS, 24 h; share of cells brighter than vehicle mean+2SD | % tubulin-high responders, % at 10 µM | actives 0.83% (n = 200,000) | AID 2205;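 active = plate Z-score above 3 for both tubulin-high and condensed-nucleus cell shares, with cell loss under 80%, at 10 µM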;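 note: anti alpha tubulin signal scored within the nucleus-defined area of each cell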
bCat nuc transl: modulators of beta-catenin nuclear translocation; HeLa beta-catenin nuclear translocation, immunofluorescence imaging; nuclear translocation activity, % at 5 µM; actives 0.3% (n = 190,000);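 active = nuclear translocation activity above 50% at 5 µM, with a well cell count of 50 or more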;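 note: per-cell ratio of nuclear to cytoplasmic median beta-catenin stain intensity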
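assay system = human HeLa cells, endogenous beta-catenin | times = compound treatment 24 h, 37°C, 5% CO2 | detection = Anti-beta-catenin immunofluorescence on PFA-fixed, Triton-permeabilized cells, DAPI nuclei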
A number is an active result; . = inactive; / = not tested or not shown.

SMILES | KLF5 inhibitor | BaF3 parental | IEC-6 cytotox | Ba/F3 V617F tox | MT stabilize HCS | bCat nuc transl
CCC(=Nc1ccccc1O)C1=C(O)CC(c2ccccc2)CC1=O (centres undefined) | . | . | . | . | / | .
COc1cccc(N2CC(=O)N(c3cccc(OC)c3)CC2=O)c1 | . | . | . | . | . | .
Cc1onc(-c2ccccc2)c1C(=O)Nc1sc2c(c1C#N)CCC2 | . | . | . | . | 20 | .
Cc1ccccc1Nc1nnc(SCC2CCCCO2)s1 (centres undefined) | . | . | . | . | . | .
CC(C)(C)c1ccc(OCC(=O)Nc2ccc(C(=O)Nc3ccccc3C(=O)O)cc2)cc1 | . | / | . | / | / | /
O=C(O)c1ccccc1C(=O)N1CC=C(c2ccccc2)CC1 | . | 38.3 | . | . | . | .
Cc1ccccc1C1CC(c2cccs2)Nc2nnnn21 (centres undefined) | . | . | . | . | . | .
Cc1ccc(Nc2nc(-c3sc(N)nc3C)cs2)cc1 | . | / | . | / | / | /
O=C(O)c1ccccc1C(=O)N1CCN(C(=O)c2ccccc2Cl)CC1 | . | . | . | . | . | .
COc1cccc(NC(=O)CSc2nc3ccsc3c(=O)n2-c2ccc(C(=O)O)cc2)c1 | . | . | . | . | . | .
O=C(Nc1ccc(NS(=O)(=O)c2ccccc2)cc1)c1ccc(Cl)cc1 | . | / | . | / | / | /
CN1C(=CC=C2C=C(I)C(=O)C(I)=C2)C(C)(C)c2ccccc21 | . | 33 | . | . | / | .
Cc1onc(-c2c(F)cccc2Cl)c1C(=O)Nc1sc2c(c1C(N)=O)CCC2 | . | . | . | . | 31 | /
OC1(c2cccs2)CN(c2ccc(Cl)cc2)C2=[N+]1CCCC2 (centres undefined) | . | 32 | . | . | . | .
COc1ccc(-c2[nH]ncc2N=Nc2ccccc2)cc1 | . | . | . | . | 19 | 89
COc1cccc(-n2ccn(CC(=O)NCCc3ccccc3)c(=O)c2=O)c1 | . | / | . | / | / | /
Cc1nc2c(C)cccc2cc1C(=O)N/N=C/c1ccc(N(C)C)cc1 | . | . | . | . | 40.0 | .
CC(C)(C)N(CC#CCC1(O)c2ccccc2-c2ccccc21)CCO | . | . | . | . | . | .
COc1ccccc1-n1cnc2cc(NCc3cccs3)ccc21 | . | 73 | 82 | 73 | 18 | 162
CCc1nnc(NC(=O)CSc2nc(C)c3c(c2C#N)CCCC3)s1 | . | . | . | . | 26 | .
CCn1c(SC(C)C(=O)Nc2nccs2)nnc1-c1ccncc1 (centres undefined) | . | / | . | / | / | /
C/C(=N\NC(=O)c1c[nH]c2ccccc12)c1ccccn1 | . | . | . | . | . | .
N#Cc1c(Cl)nsc1NC(=O)c1ccccc1 | . | 40 | . | 29 | . | .
Cc1ccc(/C=N/NC(=O)c2csc3c2CCCC3)cc1 | . | . | . | . | 20.2 | .
CC[n+]1c(C)n(-c2ccccc2)c2ccc(C(=O)OC)cc21 | . | 54.6 | . | 36.3 | . | .
SMILES | KLF5 inhibitor | BaF3 parental | IEC-6 cytotox | Ba/F3 V617F tox | MT stabilize HCS | bCat nuc transl
O=C(Nc1ccccc1)Nc1cccc(Cl)c1Cl | . | . | . | . | . | .
COc1ccc(C2=CC(=O)OC(C)(c3ccccc3)O2)cc1 (centres undefined) | . | . | . | . | 9.8 | 51
Fc1ccc(Br)cc1C1C=C(c2cccnc2)Nc2ncnn21 (centres undefined) | . | . | . | . | 18 | /
Cc1cccc2cc3c(N)c(C(=O)N4CCOCC4)sc3nc12 | . | 59 | . | 59 | . | /
COc1ccc(NS(=O)(=O)c2cc(NC(=O)c3cccc(OCc4c(C)noc4C)c3)ccc2OC)cc1 | . | . | . | . | 13 | 63
O=C(Nc1ccccc1F)c1ccc(CSc2ccccc2)o1 | . | . | . | . | . | .
Cc1cccc2cc(-c3ccccc3)c(-c3ccccc3)c[n+]12 | . | 71.6 | . | 89.5 | . | .
CNC(=O)Nc1ccccc1C(=O)Nc1ccccc1 | . | . | . | . | / | .
COc1nc(-c2cccs2)cc(-c2ccc(C)cc2)c1C#N | . | . | . | . | 41.7 | .
Cc1ccc(N=Nc2c(N)nn(-c3ccccc3)c2N)cc1 | . | 35 | 25 | 47 | 10 | .
CC1CCCC(C)N1C(=O)COC(=O)Cc1ccc(F)cc1 (centres undefined) | . | / | . | / | / | /
O=C(Nc1ccc2c(c1)OCO2)c1ccc(N2CCCC2)c([N+](=O)[O-])c1 | . | . | . | . | . | .
CC1CC2(CCCC2)N(C(=O)N(C)C)c2ccc(F)cc21 (centres undefined) | . | / | . | / | / | /
CCOC(=O)C1CCCN(S(=O)(=O)c2ccc(S(=O)(=O)N(CC)CC)cc2)C1 (centres undefined) | . | 69.3 | . | 52.4 | / | .
O=C(CCn1c(=S)oc2ccccc21)NC1CCCCCC1 | . | . | . | . | / | .
COc1ccc(CNC(=O)C2CCN(S(=O)(=O)c3cccc4nsnc34)CC2)cc1 | . | / | . | / | / | /
O=C(c1ccc(Br)cc1)c1cc([N+](=O)[O-])ccc1N1CCOCC1 | . | 83.0 | . | 80.5 | 16.1 | .
CC1CCCCN1C(=O)CCn1c(=S)oc2ccccc21 (centres undefined) | . | 50 | . | . | / | .
Oc1ccc(/C=N/Nc2nc(N3CCCCCC3)nc(N3CCCCCC3)n2)c(O)c1 | . | 34 | . | 47 | . | .
COc1cnc(-c2cccc(C(F)(F)F)c2)[nH]c1=O | . | . | . | . | . | .
Nc1c(C(=O)c2ccccc2)sc2snc(SCC(=O)c3ccccc3)c12 | . | 95 | . | . | . | /
COc1ccccc1-n1c(-c2ccccc2)c[n+]2c1CCc1ccccc1-2 | . | 79 | 24 | 101 | . | .
COC(=O)CC/C(O)=C1\C(=O)CC(C)(C)CC1=Nc1ccccc1OC | . | . | . | . | 17 | .
CC(CCc1ccccc1)NC(=O)C(=O)NCCc1ccccc1 (centres undefined) | . | . | . | . | . | .
Cn1cc(/C=C(\NC(=O)c2ccccc2)C(=O)NCCCN2CCOCC2)c2ccccc21 | . | / | . | / | / | /
SMILES | KLF5 inhibitor | BaF3 parental | IEC-6 cytotox | Ba/F3 V617F tox | MT stabilize HCS | bCat nuc transl
COc1cc(/C=N/NC(N)=S)cc(Br)c1OCc1ccccc1F | . | 53 | . | 65 | . | .
CN1/C(=C\C(=O)COC(=O)CN2C(=O)C3CC=CCC3C2=O)C(C)(C)c2ccccc21 (centres undefined) | . | . | . | . | . | .
Nc1cc2c(cc1C(=O)c1ccccc1F)OCCO2 | . | . | . | . | . | .
O=S(=O)(NCC1CCCO1)c1ccc(-c2ccc(S(=O)(=O)NCC3CCCO3)cc2)cc1 (centres undefined) | . | 80.0 | . | 52.4 | . | .
Cc1cccc(CC2CC(=O)N(c3ccc(C)cc3Br)C2=O)c1 (centres undefined) | . | / | . | / | / | /
COc1ccccc1S(=O)(=O)Cc1ccc(C(=O)N2CCN(c3ccc(C)cc3)C(C)C2)o1 (centres undefined) | . | . | . | . | . | .
